# Assay results gathered from unrelated publications.
# pKi: −log10 of the molar value.
# DRD3: D(3) dopamine receptor (DRD3, Homo sapiens, UniProt P35462)
# CASP3: Caspase-3 (CASP3, Homo sapiens, UniProt P42574)
# PPARG: Peroxisome proliferator-activated receptor gamma (PPARG, Homo sapiens, UniProt P37231)
# SLC6A3: Sodium-dependent dopamine transporter (SLC6A3, Homo sapiens, UniProt Q01959)
SMILES,target,test,setting,pKi
CN(CCCCNC(=O)c1cc2ccccc2[nH]1)[C@@H]1Cc2cccc3[nH]c(=O)n(c23)C1,DRD3,"ligand displacement, radioligand",cell membranes,7.08
CC(=O)N[C@@H](CCCCNC(=O)CSCCNC(=O)CCNC(=O)[C@H](O)C(C)(C)COP(=O)(O)OP(=O)(O)OC[C@H]1O[C@@H](n2cnc3c(N)ncnc32)[C@H](O)[C@@H]1OP(=O)(O)O)C(N)=O,"Histone acetyltransferase type B catalytic subunit (Homo sapiens, UniProt O14929)","enzyme activity, inhibitor, radiometric",,4.13
CCCN(CCCCNC(=O)c1cc2ccccc2[nH]1)[C@H]1CNc2ccccc2C1,DRD3,"ligand displacement, radioligand",cell membranes,8.87
O=C1CSC(=S)N1NC(=S)SSC(=S)NN1C(=O)CSC1=S,"Tyrosine-protein phosphatase non-receptor type 22 (PTPN22, Homo sapiens, UniProt Q9Y2R2)","enzyme activity, inhibitor, fluorescence",,5.96
O=c1c(O)c(-c2ccc(O)cc2)oc2cc(O)cc(O)c12,CASP3,"enzyme activity, inhibitor, fluorescence",,3.71
O=C(/C=C(/Nc1ccccc1)C(=O)c1ccccc1)c1ccccc1,"DNA repair nuclease/redox regulator APEX1 (APEX1, Homo sapiens, UniProt P27695)","enzyme activity, inhibitor",,4.43
C=CCc1ccc(O)c(-c2ccc(O)c(CC=C)c2)c1,PPARG,"ligand displacement, TR-FRET",,5.70
CC1Cc2ccccc2N1C(=O)CCCN(C)[C@@H]1Cc2cccc3[nH]c(=O)n(c23)C1 (stereo partly shown),DRD3,"ligand displacement, radioligand",cell membranes,5.48
CNc1nc2cc(OCCCCN3CCC(c4cccc(Cl)c4Cl)CC3)ccc2s1,SLC6A3,"ligand displacement, radioligand",,5.68
OC[C@@]12C[C@@H]1[C@@H](n1cnc3c(NC(C4CCCC4)C4CCCC4)nc(Cl)cc31)[C@H](O)[C@@H]2O,SLC6A3,"cell-free assay, radioligand",,5.41
c1ccc(CCC2=NCCN2CCc2ccccc2)cc1,DRD3,"ligand displacement, radioligand",,< 5.00
CN(CCOc1ccc(CC2SC(=O)N(CC(=O)OC(C)(C)C)C2=O)cc1)c1ccccn1 (stereo not shown),PPARG,"ligand displacement, TR-FRET",,6.99
CN1CCN(c2ccc(-c3ccnn3-c3ccc(S(N)(=O)=O)cc3)cc2)CC1,"Carbonic anhydrase 12 (CA12, Homo sapiens, UniProt O43570)","enzyme activity, inhibitor, stopped-flow",,6.39
O=c1c(O)c(-c2cc(O)c(O)c(O)c2)oc2cc(O)cc(O)c12,CASP3,"enzyme activity, inhibitor, fluorescence",,4.16
CC(C)c1nc2cc(OCCCCN3CCN(c4cccc5c4OCCO5)CC3)ccc2s1,SLC6A3,"ligand displacement, radioligand",,5.60
CN(CCCCNC(=O)c1ccc2scnc2c1)[C@@H]1Cc2cccc3[nH]c(=O)n(c23)C1,DRD3,"ligand displacement, radioligand",cell membranes,6.37
COc1ccc2c(c1)C(=O)N(CCCN1CCN(c3ccccc3OC)CC1)C2,DRD3,"ligand displacement, radioligand",,6.41
CSC[C@H](NC(=O)C1=NO[C@@H]2OCC[C@H]12)C(=O)N[C@@H](CC(C)C)[C@@H](O)C[C@@H](C)C(=O)N[C@H](C(=O)NCC(C)C)C(C)C,"Beta-secretase 2 (BACE2, Homo sapiens, UniProt Q9Y5Z0)","enzyme activity, inhibitor",,7.34
CC1(C)C=Cc2c(cc3oc(-c4ccccc4)c(O)c(=O)c3c2O)O1,PPARG,"cell-free assay, TR-FRET",,5.49
